{"data": "Experimental data pooled from the literature", "target": "Serine/threonine-protein kinase PLK3 (PLK3, Homo sapiens, UniProt Q9H4B4)", "note": "Each line is one published result; the experiments were not run side by side."}
{"SMILES": "CC(C)(C)c1nc2c(s1)c1nc(N)ncc1c1ccc(NS(=O)(=O)c3c(F)cccc3F)c(F)c12", "read-out": "enzyme activity", "mode": "inhibitor", "method": "radiometric", "tested at": "1 µM", "endpoint": "remaining activity", "value": "91%"}
{"SMILES": "Cc1ccc(C(=O)NCc2ccsc2)cc1C#Cc1cn(C(C)C)c2ncnc(N)c12", "read-out": "enzyme activity", "mode": "inhibitor", "tested at": "1 µM", "endpoint": "activity vs control", "value": "118%"}
{"SMILES": "O=C(NC[C@@H]1[C@H]2CN(C(=O)OCc3cc(C(F)(F)F)cc(C(F)(F)F)c3)C[C@@H]12)c1ccc2[nH]nnc2c1", "read-out": "cell-free assay", "method": "competition with immobilised ligand", "tested at": "1 µM", "endpoint": "remaining binding", "value": "89%"}
{"SMILES": "CCN(CC)c1ccc(C2=NNC(=O)CC2C)cc1[N+](=O)[O-] (stereo not shown)", "read-out": "enzyme activity", "mode": "inhibitor", "tested at": "10 µM", "endpoint": "remaining activity", "value": "104%"}
{"SMILES": "O=C(Nc1cnn(-c2csc(C(=O)NC3COC3)c2)c1)Nc1ccccc1Cl", "read-out": "enzyme activity", "mode": "inhibitor", "tested at": "5 µM", "endpoint": "remaining activity", "value": "96.1%"}
{"SMILES": "O=c1cc(N2CCOCC2)oc2c(-c3ccccc3)cccc12", "read-out": "cell-free assay", "tested at": "0.5 µM", "endpoint": "remaining signal", "value": "71.9%"}
{"SMILES": "C[C@@]1(Cc2ccc(C#N)cc2)C(=O)N(c2cc(Cl)cc(Cl)c2)c2ncc(C(=O)NC3(c4nc(C5CCC5)no4)CC3)n21", "read-out": "cell-free assay", "method": "competition with immobilised ligand", "tested at": "1 µM", "endpoint": "remaining binding", "value": "100%"}
{"SMILES": "Cc1ccc(Nc2nccc(N(C)c3ccc4c(C)n(C)nc4c3)n2)cc1S(N)(=O)=O", "read-out": "enzyme activity", "mode": "inhibitor", "tested at": "0.3 µM", "endpoint": "inhibition", "value": "-9%"}
{"SMILES": "Nc1cnc(N2CCc3cc(S(=O)(=O)Nc4c(F)cc(Cl)cc4F)cc(N4CCCC4=O)c32)nc1", "read-out": "cell-free assay", "method": "competition with immobilised ligand", "tested at": "1 µM", "endpoint": "remaining binding", "value": "100%"}
{"SMILES": "COc1cc2ncnc(Nc3ccc(Oc4ccccc4)c(C)c3C)c2cc1OC", "read-out": "enzyme activity", "mode": "inhibitor", "tested at": "1 µM", "endpoint": "inhibition", "value": "-16%"}
{"SMILES": "COc1cc2c(Nc3ccc(Br)cc3F)ncnc2cc1OCC1CCN(C)CC1", "read-out": "cell-free assay", "tested at": "0.5 µM", "endpoint": "remaining signal", "value": "95%"}
{"SMILES": "CCOC(=O)c1cc2cc(-c3cc(C(=O)NCc4ccc(C(=O)O)cc4)nn3C)ccc2[nH]1", "read-out": "cell-free assay", "method": "competition with immobilised ligand", "tested at": "0.1 µM", "endpoint": "remaining binding", "value": "70%"}
{"SMILES": "CNC(=O)c1cc(Oc2ccc(NC(=O)Nc3ccc(Cl)c(C(F)(F)F)c3)cc2)ccn1", "read-out": "enzyme activity", "mode": "inhibitor", "tested at": "10 µM", "endpoint": "inhibition", "value": "-14%"}
{"SMILES": "N#CCCc1ccc2c(c1)-c1[nH]c3ccc([N+](=O)[O-])cc3c1CC(=O)N2", "read-out": "cell-free assay", "tested at": "0.5 µM", "endpoint": "remaining signal", "value": "99.7%"}
{"SMILES": "CN1CCN(c2cnc3c(C4CCN(C(=O)c5ccc(OC(F)(F)F)cc5N)CC4)ncnc3c2)CC1", "read-out": "cell-free assay", "method": "competition with immobilised ligand", "tested at": "1 µM", "endpoint": "remaining binding", "value": "100%"}
{"SMILES": "CCCOc1ccc(OC)c(F)c1C(=O)c1ccc(C(=O)N[C@@H]2CNC[C@H]2NC(=O)c2ccc3[nH]ncc3c2)cc1", "read-out": "enzyme activity", "mode": "inhibitor", "tested at": "10 µM", "endpoint": "remaining activity", "value": "119%"}
{"SMILES": "Cc1cnc(NC2CCOCC2)nc1-n1cnc(C(=O)NC(CN)c2cc(F)cc(Cl)c2)c1 (stereo not shown)", "read-out": "enzyme activity", "mode": "inhibitor", "method": "radiometric", "tested at": "1 µM", "endpoint": "remaining activity", "value": "88%"}
{"SMILES": "CC(C)c1ccc(NC(=O)c2cccs2)c(-c2nc3ccccc3[nH]c2=O)c1", "read-out": "enzyme activity", "mode": "inhibitor", "tested at": "1 µM", "endpoint": "activity vs control", "value": "97%"}
{"SMILES": "CC(C)(O)[C@H]1CC[C@H](Nc2ccc3ncc(-c4cccc(C(F)(F)F)c4)n3n2)CC1", "read-out": "enzyme activity", "mode": "inhibitor", "tested at": "1 µM", "endpoint": "remaining activity", "value": "102%"}
{"SMILES": "O=C1NC(c2ccccn2)Sc2ccccc21 (stereo not shown)", "read-out": "cell-free assay", "method": "competition with immobilised ligand", "tested at": "1 µM", "endpoint": "remaining binding", "value": "88%"}
{"SMILES": "COc1cc(-c2cc(-c3ccc(N4CCNCC4)cc3)cnc2C)cc(OC)c1OC", "read-out": "enzyme activity", "mode": "inhibitor", "tested at": "0.1 µM", "endpoint": "inhibition", "value": "4%"}
{"SMILES": "CCS(=O)(=O)c1cc2cc(C[C@@](O)(CC(C)(C)c3ccc(F)cc3C(N)=O)C(F)(F)F)[nH]c2cn1", "read-out": "cell-free assay", "method": "competition with immobilised ligand", "tested at": "1 µM", "endpoint": "remaining binding", "value": "99%"}
{"SMILES": "CCN(CC)CCNC(=O)c1c(C)[nH]c(/C=C2\\C(=O)Nc3ccc(F)cc32)c1C", "read-out": "enzyme activity", "mode": "inhibitor", "tested at": "10 µM", "endpoint": "inhibition", "value": "-4%"}
{"SMILES": "N#CC1(c2ccccn2)CCN(Cc2cc(C(=O)N3CCCC3)c(=O)n3ccccc23)CC1", "read-out": "cell-free assay", "method": "competition with immobilised ligand", "tested at": "1 µM", "endpoint": "remaining binding", "value": "100%"}
{"SMILES": "O=C(CSc1nc2nccnc2c(=O)n1CCc1ccccc1)Nc1nccs1", "read-out": "enzyme activity", "mode": "inhibitor", "tested at": "10 µM", "endpoint": "inhibition", "value": "4%"}
